Assay outcomes from PubChem.
Rows were chosen to be rich in hits. Some 2% of all compounds tested hit in one or more screens of this group.
APJ agonist: agonists of human APJ apelin receptor | CHO-K1 APJ PathHunter beta-arrestin, luminescence; 0% DMSO wells, 100% apelin | activation, % at 20 µM | actives 0.11% (n = 330,000) | AID 2520;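 active = activation more than six SD over the plate average, tested at 20 µM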;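 note: 0% = DMSO alone and 100% = apelin-13 at 10 nM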
Target sequence (P35414 whole entry, looked up): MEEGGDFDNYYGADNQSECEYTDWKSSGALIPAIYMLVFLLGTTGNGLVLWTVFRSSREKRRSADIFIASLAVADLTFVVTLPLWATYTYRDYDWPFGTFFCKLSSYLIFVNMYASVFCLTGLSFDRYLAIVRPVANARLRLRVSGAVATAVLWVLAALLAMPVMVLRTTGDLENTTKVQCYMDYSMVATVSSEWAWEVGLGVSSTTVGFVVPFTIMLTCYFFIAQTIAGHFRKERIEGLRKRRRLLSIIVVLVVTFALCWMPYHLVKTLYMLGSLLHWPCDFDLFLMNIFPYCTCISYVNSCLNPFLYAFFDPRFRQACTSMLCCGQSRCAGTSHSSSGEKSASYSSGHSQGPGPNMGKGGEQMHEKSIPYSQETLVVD
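assay system = CHO-K1 APJ beta-arrestin complementation cell line | input = cell density 1000 per well | dosing = compound 20 µM once, DMSO 1% | timing = compound 90 min 25 °C, reagent 1 h | measured by = luminescence from split beta-galactosidase complementation, Galacton Star/Emerald II substrate | read-out basis = APJ agonist activity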
EBI2 antag: antagonists of human EBI2 receptor; P32249; EBI2 beta-arrestin recruitment, luminescence, 7a,25-OHC stimulated; inhibition, % at 5 µM; actives 0.81% (n = 360,000); AID 651636; in the data active = inhibition above about 38%;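 note: enzyme fragment complementation signal reports receptor beta-arrestin coupling in cells; 0% = agonist plus DMSO wells and 100% = wells without agonist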
Target sequence (P32249 whole entry, looked up, the tested form may be a part): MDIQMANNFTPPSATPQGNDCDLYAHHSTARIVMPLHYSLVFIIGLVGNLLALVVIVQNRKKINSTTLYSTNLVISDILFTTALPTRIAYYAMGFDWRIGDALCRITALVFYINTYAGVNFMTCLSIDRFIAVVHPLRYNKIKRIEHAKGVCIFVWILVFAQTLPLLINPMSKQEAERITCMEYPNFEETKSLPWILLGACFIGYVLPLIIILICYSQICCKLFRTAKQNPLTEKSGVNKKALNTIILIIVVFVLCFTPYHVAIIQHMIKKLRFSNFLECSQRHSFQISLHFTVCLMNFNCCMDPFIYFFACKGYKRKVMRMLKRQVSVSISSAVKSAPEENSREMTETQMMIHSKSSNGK
FXN GAA850 act: frataxin GAA850 promoter activation; AID 540364; actives 0.56% (n = 360,000); activation, % at 6 µM; HEK293 lucGAA850 FXN promoter luciferase reporter, 24 h; percent of 10 µM SAHA response;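 active = activation above the average of all compounds screened plus 3 SD, cutoff fixed separately per campaign, cut at about 7.5% in these data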;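 note: 0% = DMSO wells and 100% = 10 µM SAHA wells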
CXCR6 block: inhibitors of human CXCR6 receptor; O00574; CHO-K1 PathHunter CXCR6 beta-arrestin, luminescence; inhibition, % at 20 µM; actives 0.36% (n = 360,000); in the data active = inhibition above about 34%, passing the limit was not always enough;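 note: antagonist mode with CXCL16 agonist at 10 nM final; 0% = 10 nM CXCL16 with DMSO and 100% = unstimulated wells without agonist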
CCR6 antagonist: blocks CCL20-driven beta-arrestin recruitment at human CCR6 | P51684 | CHO-K1 CCR6 PathHunter beta-arrestin, luminescence, CCL20-stimulated | inhibition, % at 20 µM | actives 0.49% (n = 340,000);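 active = compounds whose inhibition of the agonist-driven luminescence signal at 20 µM reaches about 50%, limit read from the data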;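 note: cells stimulated with CCL20 at 14 nM final; plate controls were DMSO with CCL20 for no effect and DMSO without agonist for full effect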
APJ antag: APJ receptor antagonism; actives 0.32% (n = 330,000); inhibition, % at 20 µM; CHO-K1 APJ beta-arrestin complementation, luminescence; AID 2521; P35414;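 active = inhibition above about 40% at 20 µM, limit read from the data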;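 note: cells challenged with 10 nM apelin-13 agonist together with compound; plate controls were apelin-13 plus DMSO wells for no effect and DMSO wells lacking apelin-13 for full effect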
EBI2 antag conf: EBI2 (human) antagonism, single concentration confirmation; EBI2 beta-arrestin luminescence, 7a,25-OHC antagonism; shares compounds with EBI2 antag; actives 29% (n = 2,400); inhibition, % at 5 µM; AID 651997;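 active = inhibition of at least 50%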
EBI2 agonist: activates EBI2, counter-screen for EBI2 antagonists; shares compounds with EBI2 antag; EBI2-expressing cells, agonist mode, luminescence, 60 min; 0% vehicle, 100% 7α,25-dihydroxycholesterol control; activation, % at 5 µM; 2,400 tested, under 10 active; AID 652000;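 active = activation of at least 50%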
bGal counter: inhibits E. coli beta-galactosidase, counter-screen for EBI2 antagonists. AID 652176. purified beta-galactosidase, luminescent Galacton Star, 15 min. inhibition, % at 5 µM. actives 1% (n = 2,400). shares compounds with EBI2 antag;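 active = replicate-average signal at least 3 plate SD below neutral wells, shown as high inhibition, flagging enzyme-inhibiting false positives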;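 note: 0% = DMSO wells with enzyme and 100% = wells lacking enzyme; higher means stronger loss of beta-gal luminescence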
* = called active by the depositor; . = no result shown.

SMILES | APJ agonist | EBI2 antag | FXN GAA850 act | CXCR6 block | CCR6 antagonist | APJ antag | EBI2 antag conf | EBI2 agonist | bGal counter
Cc1ccc(CCNC(=O)C23CN(Cc4ccccc4)CC2C(c2ccc([N+](=O)[O-])cc2)=NO3)cc1 (centres undefined) | 7.8 | 65.1* | 1.8 | 0.7 | 1.9 | -17.0 | 43.0 | -1.3 | -0.8
O=C(COC(=O)/C=C/c1cccc(C(F)(F)F)c1)Nc1cccc(S(=O)(=O)NC2=NCCC2)c1 | . | -2.2 | 0.9 | 7.5 | . | . | . | . | .
CCCCN(C(=O)NC(=O)C1=C(N2CCOCC2)/C(=C/c2ccccc2)CC1)S(C)(=O)=O | -5.6 | -7.5 | 2.4 | 2.6 | 9.9 | 5.7 | . | . | .
COc1cc(CN2C[C@@H](CO)O[C@@H](n3cnc4c(Nc5ccccc5)ncnc43)C2)cc(OC)c1OC | . | -12.3 | -0.2 | -10.9 | . | . | . | . | .
COc1cccc(CN(CCC(C)C)S(=O)(=O)c2cc(Br)ccc2Br)c1 | . | 15.8 | 1.8 | 3.1 | 18.3 | . | . | . | .
OC(c1ccccc1)c1ncc(-c2cccc(OCc3ccccc3)c2)[nH]1 (centres undefined) | . | 4.8 | -1.5 | -0.8 | . | . | . | . | .
Cc1ccc(C(=O)NCC(=O)NC23CC4CC(CC(C4)C2)C3)cc1 | -2.7 | 13.8 | 6.2 | 6.1 | 4.5 | -4.5 | . | . | .
COc1cc(OC)cc(C(=O)NNC(=O)C2CCC2)c1 | . | -5.4 | -0.3 | -5.4 | . | . | . | . | .
NNC(=O)CN1C(c2cccc(Cl)c2)=Nc2ccc(Br)cc2C1c1ccccc1 (centres undefined) | 0.4 | 13.1 | 6.0 | -4.1 | 0.8 | 6.6 | . | . | .
COc1ccc(C(=O)C2CCN(C(=O)c3ccc(C)cc3)CC2)cc1 | -2.3 | 52.8* | -0.2 | 2.8 | -8.9 | 1.5 | 47.1 | -0.7 | -19.4
Cc1cc(OCC(=O)N(C)Cc2ccccc2)ccc1Cl | -2.0 | 83.3* | 5.0 | 3.4 | 20.0 | 2.5 | 72.2* | 0.7 | 6.2
COC(=O)[C@]12CCCCC=C1N(Cc1ccc(Cl)cc1Cl)C(=O)[C@H](CC(=O)N1CCSCC1)C2 | . | 10.3 | . | 10.9 | . | . | . | . | .
COc1ccc(S(=O)(=O)N2Cc3ccccc3CC2C(=O)Nc2nccs2)cc1 (centres undefined) | -4.0 | -0.6 | 2.6 | -1.2 | 16.4 | 26.3 | . | . | .
COC(=O)c1ccc(C2C(Oc3ccc(OC)cc3)C(=O)N2CCc2ccc(F)cc2)cc1 (centres undefined) | -2.2 | 42.2* | -0.4 | -0.8 | -10.2 | 17.2 | 16.3 | -0.8 | -9.9
CC1CCN(CCc2nc3cc(NC(=O)COc4ccc(Cl)cc4)ccc3n2C)CC1 | 2.1 | -6.8 | 3.0 | -1.3 | 32.7 | -6.0 | . | . | .
CC(C)CC(=O)N1CCN(C(=O)c2ccc(-c3ccccc3)cc2)CC1 | 0.0 | 73.6* | 1.1 | -17.9 | -4.7 | 16.3 | 24.7 | 0.1 | 7.2
CC(C)NC(=O)C1CCN(C(=O)c2ccc(-c3ccccc3)cc2)CC1 | -5.3 | 44.0* | -0.1 | -3.4 | 18.3 | 5.5 | 41.9 | -1.5 | -20.2
Cc1ccc(NC(=O)c2ccc(CSc3ccccn3)cc2)cc1 | -5.0 | 45.6* | 4.0 | -0.4 | 2.0 | -2.8 | 30.5 | -0.7 | -13.5
COc1ccc(C(=O)N2CCC(O)(c3ccc(Cl)cc3)CC2)cc1OC | 2.7 | 51.7* | 3.9 | -1.7 | 2.9 | -14.8 | 44.3 | 1.8 | 0.5
c1ccc(-c2csc(Nc3ccc4c(c3)OCO4)n2)cc1 | . | 44.5* | . | -5.1 | . | . | 46.9 | 0.9 | 6.4
N#Cc1ccc(/C=N/NC(=S)Nc2ccc(S(=O)(=O)N3CCOCC3)cc2)cc1 | -0.1 | 53.6* | -1.7 | 13.5 | 20.6 | -2.4 | 25.6 | -1.5 | -1.9
Cc1sc2ncnc(N3CCC(C(=O)NNC(=O)COc4ccc(Cl)cc4)CC3)c2c1C | . | 51.3* | -1.6 | -7.1 | -10.3 | . | 36.5 | 1.3 | 7.3
COc1ccc(NC(=O)C2Cc3c(-c4ccccc4Oc4ccccc4)ccnc3O2)cc1OC (centres undefined) | . | -0.2 | -4.4 | 1.0 | . | . | . | . | .
O=C(Nc1ccccc1C(=O)O)c1ccc(NC(=O)C2CC2)cc1 | 6.9 | -5.5 | 1.6 | 0.8 | 0.1 | 23.4 | . | . | .
Cc1ccc2oc(C(=O)N3CCCCCC3)c(C)c2c1 | -2.8 | 1.8 | 6.6 | 7.0 | 1.4 | 4.8 | . | . | .
SMILES | APJ agonist | EBI2 antag | FXN GAA850 act | CXCR6 block | CCR6 antagonist | APJ antag | EBI2 antag conf | EBI2 agonist | bGal counter
Cc1ccc(NS(=O)(=O)c2ccc(C)c(NC(=S)NCCN3CCOCC3)c2)c(C)c1 | -2.8 | -7.6 | 0.3 | 7.2 | 5.4 | -0.5 | . | . | .
COC(=O)c1cc2c(ccn2-c2ccc(F)cc2)n1Cc1ccc(OC)cc1 | 2.1 | 44.3* | 2.6 | 7.8 | 25.8 | 5.8 | 19.1 | 0.5 | 4.6
CN1CCCN(C(=O)c2c(F)cccc2Cl)CC1 | 4.7 | -11.5 | 1.3 | 1.3 | 9.0 | -24.6 | . | . | .
COC(=O)c1cc(-c2ccc(Br)cc2)on1 | 12.4 | -6.9 | 1.9 | -5.6 | -37.8 | 0.2 | . | . | .
O=C(Nc1cccc([N+](=O)[O-])c1)c1ccc([N+](=O)[O-])o1 | . | -38.4 | 0.3 | -17.8 | . | . | . | . | .
Cc1ccc(S(=O)(=O)N2CCCCC2)cc1NC(=O)Cn1cnnn1 | -3.5 | 0.6 | 1.1 | 3.0 | 12.6 | 7.7 | . | . | .
COc1ccc2cc(-c3[nH]ncc3CN3CCCC3c3nonc3C)ccc2c1 (centres undefined) | -0.4 | 45.9* | 5.0 | -3.0 | -2.3 | -26.3 | 27.8 | 0.3 | 5.6
COc1ccc(/C=C/CN2CCC(C(=O)NC(c3ccc(F)cc3)c3ccc4ccccc4n3)CC2)cc1 (centres undefined) | . | 59.9* | -2.6 | 9.5 | . | . | 25.8 | -1.0 | -6.4
Cc1[nH]c2ccc(C(=O)OC(C)C(=O)N(C)c3ccccc3)cc2c1C (centres undefined) | 7.5 | 16.7 | -2.3 | 0.0 | 13.3 | -10.7 | . | . | .
COc1ccc2nc(SCC(=O)N3CC(=O)Nc4ccccc43)c(C#N)cc2c1 | 2.5 | 56.9* | -4.4 | -1.5 | 9.2 | -6.9 | 35.1 | -0.8 | 6.1
Cc1ccccc1-n1nnnc1SCC(=O)NNC(=O)c1ccc(NC(=O)CC#N)cc1 | -5.1 | -1.8 | 0.4 | 8.7 | 0.1 | -9.0 | . | . | .
O=C(Cc1ccccc1)OCC(=O)c1cccc([N+](=O)[O-])c1 | -8.2 | 9.5 | 0.8 | 24.7 | 33.7 | -7.0 | . | . | .
c1ccc(COc2ccc(OCCCN3CCCCC3)cc2)cc1 | 3.4 | -0.8 | 3.3 | 3.7 | 11.1 | 7.3 | . | . | .
C[C@@H]1CN([C@@H](C)CO)C(=O)CCCn2nncc2CO[C@@H]1CN(C)C(=O)Nc1ccnc(N2CCOCC2)c1 | . | 0.6 | 1.0 | 0.4 | . | . | . | . | .
Cn1cccc1CC(=O)N/N=C\c1ccccc1 | -3.6 | 43.9* | 2.5 | -8.8 | 5.5 | 7.6 | 11.3 | -0.5 | -6.0
COc1ccc(OCCN2CCC(C(=O)NC(c3ccc(Cl)cc3)c3ncccc3C)CC2)cc1 (centres undefined) | . | 55.0* | -1.7 | 6.1 | . | . | 16.9 | -1.8 | -14.0
O=C(NC1CCCCC1)C1c2ccccc2OCC(=O)N1CCc1c[nH]c2ccccc12 (centres undefined) | . | -4.5 | . | -2.1 | . | . | . | . | .
